# From the RNAGym collection of RNA variant scans (doi:10.1126/science.aae0568)
# Fewer inactive variants are shown than the library holds.
# B1: tRNA (parent)
# chain: GUUCCGUUGGCGUAAUGGUAACGCGUCUCCCUCCUAAGGAGAAGACUGCGGGUUCGAGUCCCGUACGGAACG
# Variants of: B1
# Test: yeast fitness relative to wild type (ratio to wild type); higher = fitter; tRNA-Arg(CCU), competitive growth, 37 C, YPD
# How it was run: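 The tRNA-Arg(CCU) gene variants were made by chemical synthesis with a 3% per-site mutation rate at 69 sites and inserted at the native genomic locus of Saccharomyces cerevisiae. After pooling, the strains were competed in YPD at 37°C for 24 hours in six parallel replicates. Gene amplicons from the start population and each end population were read by 100-nucleotide paired-end sequencing, and Darwinian fitness relative to wild type was taken from genotype frequency changes. Genotypes needed ≥ 100 starting reads, and estimates < 0.5 were set to 0.5.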
row,Variant,yeast fitness
1,GUCCCGUUGGCGUAAUGGUAACGGGUCUCCCUCCUAAGGAGACGACUACGGGUUCGAAUCCCGUACGCAACG [U3C C24G A43C G48A G58A G68C],≤ 0.5
2,GUCCCGUUGGCGUAAUGGUAAAGCGUCUCCCUACUAAGGAGAAGACUGCGGGUUCGAGUCCCGUACGGAACG [U3C C22A C33A],≤ 0.5
3,GUCCCGUUGGCGUAAUGGUAACGGGUCUCCCUCCUAAGGAGAAGACUGCGGGUUCGAGUCUCGUACGGAACG [U3C C24G C61U],0.528
4,GUCCCGUUGGCGUAAUGGUAACGUGUCUCCCUCCUAAGGAGAAGACUGCGGGUUGGAGUCCCGUACGGAUCG [U3C C24U C55G A70U],≤ 0.5
5,GUCCCGUUGGCGUAAUGGUAAAGCGUCUCCCUCCUAAGGAGAAGACUGCGGGUUCGAGUCCCGUACGGACCG [U3C C22A A70C],0.607
6,GUCCCGUUGGCGUAAUGGUAAGGCGUCUCCUUCCUAAGGAGAAGACUGCGGGCUCGAGUCCCGUACGGAACG [U3C C22G C31U U53C],≤ 0.5
7,GUCCCGUUGGCGUAAUGGUAAGGCGUCUACCUCCUAAGGAGCAGACUGCGGGUUCGAGUCCCGUACGGAACG [U3C C22G C29A A42C],≤ 0.5
8,GUCCCGUUGGUGUAAUGGUAACGCGUCUCCUUCCUAAGGAGAAGACUGCGGGUUCGAGUCCCGUACGGAACG [U3C C11U C31U],0.782
9,GUCCCGUUGGCGUAAUGGUAACGGGUCUCCGUCCUAAGGAGAAGACUGCGGGUUCGAGUCGCGUACGGAACG [U3C C24G C31G C61G],≤ 0.5
10,GUCCCGUUGGUGUCAUGGUAUCGCGUCUCCCUCCUCAGGAGAAGACUGCGGGUUCGACUCCCGUACGGAACG [U3C C11U A14C A21U A36C G58C],0.562
11,GUCCCGUUGGCGUAAUGGUAACGUGUCUCCCUCCUAAGGAGCAGACUGCGGGUUCGAGUCCCGUACGGAACG [U3C C24U A42C],0.663
12,GUCCCGUUGGCGUAAUGGUAACGAGUCUUCCUCCUAAGGAGAAGACUGCGGGUUCGAGUCCCGUACUGAACG [U3C C24A C29U G67U],0.522
13,GUCCCGUUGGCGUAAUGGUAACGUGUCUCCCUCCUAAGGAGAAGACUGCGGGUUCGAGUCCUGUACGGAACG [U3C C24U C62U],0.725
14,GUCCCGUUGGUGUAAUGGUAACGCGUCUCCCUCCUAAGGAGAAGAUUGCGGGUUCGAGUCCCGUACGGAACG [U3C C11U C46U],1.1
15,GUCCCGUUGGUGUAAUAGUAACGCGUCUCCCUCCUAAGGAGAAGACUGUGGGUUCGAGUCCCGUACGGAACG [U3C C11U G17A C49U],≤ 0.5
16,GUCCCGUUGGCGUAAUGGUAACGGGUCUCCCUCCUAAGGAGAAGACUGCGGGUUCGAGUCCCGUACGGAACG [U3C C24G],0.642
17,GUCCCGUUGGCGUAAUGGUAAGGCGUCUCCCUCCUAAGGAGAAGACUGCGGGUUCGAGUCCCGUACGGUACG [U3C C22G A69U],0.667
18,GUCCCGUUGGCGUAAUGGUAACGGGUCUCCCUCCUAAGGAGAAGACUGCCGGUUCGAGUCCCGUACGCAACG [U3C C24G G50C G68C],≤ 0.5
19,GUCCCGUUGGCGUAAUGGUAAUGCGUCUCCUUCCUAAGGAGAAGACUGCGGGUUCGAGUCCCGUACGGAACG [U3C C22U C31U],0.691

row,Variant,yeast fitness
1,GUCCCGUUGGCGUAAUGGUAACGAGUCUCCCUCCUAAGGAGAAGACUGCGGGUUAGAGUCCCGUACGGAACG [U3C C24A C55A],≤ 0.5
2,GUCCCGUUGGUGUAAUGGUAACGCGUCUCCCUCCUAAGGUGAAGACUGCGGGUUCGAAUCCCGUACGGAACG [U3C C11U A40U G58A],0.627
3,GUCCCGUUGGCGUAAUGGUAAAGCGUCUCCCUCCUAAGGAGAAGCCUGCGGGUUCGAGUCCGGUUCGGAACG [U3C C22A A45C C62G A65U],0.64
4,GUCCCGUUGGCGUAAUGGUAACGGGUCUCCCUGCUAAGGAGAAGACUGCGGGUUCGAGUCCCGUAUGGAACG [U3C C24G C33G C66U],≤ 0.5
5,GUCCCGUUGGCGUAAUGGUAAUGCGUCUCCCUCCUAAGGAGAAGACUGCGGGUUCGAGUCCCGUACGGAACG [U3C C22U],0.824
6,GUCCCGUUGGCGUAAUGGUAAAGCGUCUCCCUCCUAAGGAGAAGACUGCGGGUUCGAGUCCCGUACGGAACG [U3C C22A],0.79
7,GUCCCGUUGGCGUAAUGGUAAGGCGUCUCCCUCCUAAGGAGAAGACUGCGGGUUCGAGUCCUGUACGGAACG [U3C C22G C62U],0.64
8,GUCCCGUUGGCGUAAUGGUAAGGCAUCUCCCUCCUAAGGAGAAGACUGCGGGUUCGAGUCCCGUACGGAACG [U3C C22G G25A],1.02
9,GUCCCGUUGGUGUAAUGCUAACGCGUCUCCCUCCUAAGGAGAAGACUGCGGGUUCGAGUCCCGUAUGGAACG [U3C C11U G18C C66U],0.516
10,GUCCCGUUGGCGUAAUGGUAAUGCGUCUCCCUCCUUAGGAGAAGACUGCGGGUUCGAGUCCUGUACGGAACG [U3C C22U A36U C62U],≤ 0.5
11,GUCCCGUUGGCGUAAUGGUAAGGCGUCUCCCUCCUAAGGAGAAGACUGCGGGUUCGAGUCUCGUUCGGAACG [U3C C22G C61U A65U],0.596
12,GUCCCGUUGGCGUAAUGGUAACGAGUCUCCCUCCUAAGGAGAAGACUGCGGGUUCGAGUCCAGUCCGGAACG [U3C C24A C62A A65C],≤ 0.5
13,GUCCCGUUGGAGUAAUGGUAACGCGUCUCCCGCCUAAGAAGAAGACUGCGGGUUCGAGUCAAGUACGGAACG [U3C C11A U32G G39A C61A C62A],≤ 0.5
14,GUCCCGUUGGCGUAAUGGUAACGUGUCUCCCUCCUAAGGAGAAGACUGCGGGUUGGAGUCCCGUACGGAACG [U3C C24U C55G],≤ 0.5
15,GUCCCGUUGGGGUAAUGGUAACGCGUCUCCCUCCUAAGGAGAAGACUGCGGGUUCGAGUCCCGUACGGAACG [U3C C11G],0.608
16,GUCCCGUUGGCGUAAUGGUAAGGCGUCUCCCUCCUAAGGAGAAGACUGCGGGUUCGAGUCCCGUACGGAUCG [U3C C22G A70U],0.8
17,GUCCCGUUGGGGUAAUGGUAACGCGUCUCCCUCCUAGGGAGAAGACUGCGGGUUCGAGUCCCGUACGGAACG [U3C C11G A37G],0.563
18,GUCCCGUUGGGGUAAUGGUAACGCGUCUCCCUCCUAAGGACAAGACUGCGGGUUCGAGUCCCGUACGGAACG [U3C C11G G41C],≤ 0.5
19,GUCCCGUUGGUGUAAUGGUAACGCGUCUCCCUCCUAAGGAGAAGACUGCGGGCUCGAGUCCCGUACGGAACG [U3C C11U U53C],0.588
